Source: PubChem BioAssay (The Scripps Research Institute Molecular Screening Center)
MC4R barr agon = human MC4R agonism via beta-arrestin; P32245; U2OS MC4R beta-arrestin complementation, luminescence; percent of melanotan II response, DMSO zero; activation, % at 8.9 µM; actives 0.98% (n = 360,000); AID 540308;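 active = activation above a per-plate cutoff, the mean activation of sample wells on that plate plus 3 SD, cut at about 8% in these data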
Target sequence (P32245 whole entry, looked up): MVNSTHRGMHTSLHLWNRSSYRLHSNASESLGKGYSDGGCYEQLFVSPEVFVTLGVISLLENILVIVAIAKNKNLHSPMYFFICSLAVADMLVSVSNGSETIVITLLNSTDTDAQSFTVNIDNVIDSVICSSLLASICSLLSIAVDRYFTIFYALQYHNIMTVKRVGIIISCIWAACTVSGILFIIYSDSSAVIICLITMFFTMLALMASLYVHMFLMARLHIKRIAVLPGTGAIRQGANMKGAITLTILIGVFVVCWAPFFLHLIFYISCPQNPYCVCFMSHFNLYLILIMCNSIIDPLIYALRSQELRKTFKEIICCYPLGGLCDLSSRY
MC4R antagonist = human MC4R antagonism in cAMP assay; actives 0.48% (n = 360,000); MC4R-expressing cells, MTII-stimulated cAMP, LANCE TR-FRET; P32245; AID 540295; inhibition, % at 6.5 µM;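 active = inhibition above its plate's cutoff, the mean of tested wells on that plate plus 3 SD, cut at about 29% in these data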
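Assay system: human MC4R-expressing U2OS cells; reagent: Melanotan II stimulation of cells; dosing: 6.5 µM single dose; timing: compound 30 min, challenge 1 h, detection 1 h; signal: TR-FRET cAMP assay; replicates: one well per compound, no replicates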
MsrA act = bovine methionine sulfoxide reductase A activation. purified bovine MsrA, absorbance read-out. activation, % at 10.6 µM. actives 0.3% (n = 360,000); in the data active = activation above about 7.5%
MsrA inhibitor = inhibits bovine methionine sulfoxide reductase A. purified bovine MsrA, absorbance read-out. inhibition, % at 15.5 µM. actives 0.75% (n = 360,000). AID 651718; in the data active = inhibition above about 4.5%
U2OS cAMP counter = counter-screen for MC4R antagonists: nonselective cAMP signaling inhibitors; shares compounds with MC4R antagonist; parental U2OS, forskolin cAMP, LANCE TR-FRET; inhibition, % at 6.5 µM; actives 26% (n = 1,600); AID 602193;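 active = mean inhibition over triplicates above the low-control well mean plus 3 SD, set per campaign, cut at about 13% in these data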;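 note: signal is single emission at 671 nm which falls as cellular cAMP rises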
MC4R cAMP antag = human MC4R cAMP antagonism confirmation | actives 27% (n = 1,600) | MC4R-expressing cells, MTII-stimulated cAMP, TR-FRET | AID 602195 | shares compounds with MC4R antagonist | inhibition, % at 6.5 µM; in the data active = inhibition above about 29%
A number is an active result; . = inactive; / = no result given. Only some compounds are listed: those with a hit (about 2.3% of all), similar ones and a draw of the others.

SMILES	MC4R barr agon	MC4R antagonist	MsrA act	MsrA inhibitor	U2OS cAMP counter	MC4R cAMP antag
N/C(=N\OC(=O)c1cc([N+](=O)[O-])ccc1Cl)c1cccnc1	.	62	.	.	18	47
C=CCN(C(=O)CCc1ccccc1OC)c1nc(-c2ccc(S(C)(=O)=O)cc2)cs1	.	31.1	.	.	.	.
COc1ccc(C(=O)OCCN=C2NS(=O)(=O)c3ccccc32)cc1OC	.	30.2	.	.	.	.
COc1ccc(OC)c(/C(C)=N/Nc2ccc(C(=O)O)cc2)c1	.	.	.	.	/	/
CCC(C)(C)NC(=O)CN(Cc1ccc2c(c1)OCO2)C(=O)CCC(=O)Nc1cc(C)ccn1	.	29.6	.	.	.	.
CCCC1=[N+](CC(=O)c2ccccc2)CCn2cccc21	.	29	.	.	.	.
O=C(/C=C/c1cccs1)N1CCC2(CC1)Oc1ccc(Cl)cc1C(=O)C21CC(c2cccnc2)=NO1 (stereo not drawn)	.	28.6	.	.	.	.
O=C(CNC(=O)c1ccc(Cl)cc1Cl)OCC(=O)N1CCCC1	.	.	.	.	/	/
O=C(CNC(=O)c1ccc(Cl)cc1Cl)OCn1nnc2ccccc2c1=O	.	32	.	.	17	.
O=C(NC12CC3CC(CC(C3)C1)C2)c1cnccn1	.	.	.	.	/	/
CC(=O)NC(=S)Nc1ccc(NC(=S)NC(=O)/C=C/c2ccco2)cc1	.	.	.	.	/	/
COc1ccc2c(c1)c1nc3ccccc3nc1n2CC(=O)OC(C)C	.	.	.	.	/	/
C/C(CCc1ccccc1)=N\NC(=O)c1ccccc1[N+](=O)[O-]	.	.	.	.	/	/
CCOCc1nc(N)nc(N)c1-c1cccc(Cl)c1	.	31	.	.	.	.
CCCNC(=O)C(Sc1ccccc1)c1ccccc1 (stereo not drawn)	.	.	.	.	/	/
Cc1ccc(S(=O)(=O)CCc2nc3ccccc3[nH]2)cc1	.	.	.	.	/	/
Cc1ccc(S(=O)(=O)N(C)C)cc1NC(=O)CSc1ncc(C(F)(F)F)cc1Cl	.	.	.	.	/	/
CN(CC(=O)Nc1ccc(Cl)cc1)C(=O)CCNC(=O)c1ccc(Cl)cc1	.	.	.	.	/	/
COc1cc(C2CC(=O)Oc3c2c(=O)n(C)c2ccccc32)cc(OC)c1OC (stereo not drawn)	.	38	.	.	.	.
CN(C)Cc1cc(C(C)(C)C)cc(C(C)(C)C)c1O	.	.	.	.	/	/
COc1ccc2c(c1)CCC1(C)CC(=O)C(Br)=C21 (stereo not drawn)	.	39.5	.	.	33.7	52.7
Clc1ccc2[nH]c(-c3ccccc3)cc2c1	.	.	.	.	/	/
O=S(=O)(Nc1ccc(Cc2ccncc2)cc1)c1cccs1	.	.	.	.	/	/
O=C(C(=S)N1CCOCC1)c1c[nH]c2ccccc12	.	30.1	.	.	.	.
O=C(COC(=O)CNC(=O)c1ccc(Cl)cc1Cl)NCc1ccco1	.	31	.	.	.	43
SMILES	MC4R barr agon	MC4R antagonist	MsrA act	MsrA inhibitor	U2OS cAMP counter	MC4R cAMP antag
CCCCCC(=O)NC(CC(=O)OC)c1ccc2c(c1)OCO2 (stereo not drawn)	.	.	.	.	/	/
Cc1cc(NC(=O)CSc2nc3ccccc3cc2C#N)no1	.	51	.	.	.	.
Cc1cc2c3c(c1)C1(C(=O)N3C(C)(C)CC2C)C(C#N)=C(N)Oc2n[nH]c(C)c21 (stereo not drawn)	.	.	.	.	/	/
Brc1ccc(CSc2ccc3nnc(-c4cccnc4)n3n2)cc1	.	.	.	.	/	/
O=C(Cc1ccccc1)NCCC1=CCCCC1	.	.	.	.	/	/
CCOc1ccccc1CNC(=O)C1CCN(S(=O)(=O)N2CCC(C)CC2)CC1	.	.	.	.	/	/
FC(F)Oc1ccc(-n2cc(-c3ccc(Cl)cc3)[n+]3c2CCCCC3)cc1	.	28.7	.	.	.	.
CC(=O)c1cn(CC(=O)NCc2ccc3c(c2)OCO3)c2ccccc12	.	31.4	.	.	.	.
O=C(O)C(Cc1c[nH]c2ccccc12)NS(=O)(=O)c1cccc(Cl)c1Cl (stereo not drawn)	.	29	.	.	.	.
